{"source": "ChEMBL document CHEMBL2062435", "about": "“Synthesis and in vitro antibacterial activity of gemifloxacin derivatives containing a substituted benzyloxime moiety” (2012)"}
{"tested_on": "Enterococcus faecium", "test": "Antimicrobial activity against Enterococcus faecium 10-5 after 18-24 hrs by two-fold serial dilution method", "format": "functional", "outline": "(§1)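 Agar-medium twofold serial dilution against Gram-positive and Gram-negative strains; MIC taken as the lowest compound concentration giving complete inhibition of bacterial growth after incubation at 35 °C for 18-24 h.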", "units": {"MIC": "µg/mL"}}
{"smiles": "COc1cc(CO/N=C2\\CN(c3nc4c(cc3F)c(=O)c(C(=O)O)cn4C3CC3)CC2CN)cc(OC)c1OC.CS(=O)(=O)O", "note": "(racemic)", "MIC": 8}
{"tested_on": "Staphylococcus epidermidis", "test": "Antimicrobial activity against extended spectrum beta-lactamases-producing methicillin-sensitive Staphylococcus epidermidis 10-11 after 18-24 hrs by two-fold serial dilution method", "format": "functional", "outline": "as §1", "units": {"MIC": "µg/mL"}}
{"smiles": "COc1cc(CO/N=C2\\CN(c3nc4c(cc3F)c(=O)c(C(=O)O)cn4C3CC3)CC2CN)cc(OC)c1OC.CS(=O)(=O)O", "note": "(racemic)", "MIC": 8}
{"tested_on": "Enterococcus faecalis", "test": "Antimicrobial activity against Enterococcus faecalis 10-7 after 18-24 hrs by two-fold serial dilution method", "format": "functional", "outline": "as §1", "units": {"MIC": "µg/mL"}}
{"smiles": "COc1cc(CO/N=C2\\CN(c3nc4c(cc3F)c(=O)c(C(=O)O)cn4C3CC3)CC2CN)cc(OC)c1OC.CS(=O)(=O)O", "note": "(racemic)", "MIC": 2}
{"tested_on": "Escherichia coli", "test": "Antimicrobial activity against extended spectrum beta-lactamases-producing Escherichia coli 10-3 after 18-24 hrs by two-fold serial dilution method", "format": "functional", "outline": "as §1", "units": {"MIC": "µg/mL"}}
{"smiles": "COc1cc(CO/N=C2\\CN(c3nc4c(cc3F)c(=O)c(C(=O)O)cn4C3CC3)CC2CN)cc(OC)c1OC.CS(=O)(=O)O", "note": "(racemic)", "MIC": 16}
{"tested_on": "Klebsiella pneumoniae", "test": "Antimicrobial activity against Klebsiella pneumoniae 10-3 after 18-24 hrs by two-fold serial dilution method", "format": "functional", "outline": "as §1", "units": {"MIC": "µg/mL"}}
{"smiles": "COc1cc(CO/N=C2\\CN(c3nc4c(cc3F)c(=O)c(C(=O)O)cn4C3CC3)CC2CN)cc(OC)c1OC.CS(=O)(=O)O", "note": "(racemic)", "MIC": 8}
{"tested_on": "Klebsiella pneumoniae", "test": "Antimicrobial activity against extended spectrum beta-lactamases-producing Klebsiella pneumoniae 10-1 after 18-24 hrs by two-fold serial dilution method", "format": "functional", "outline": "as §1", "units": {"MIC": "µg/mL"}}
{"smiles": "COc1cc(CO/N=C2\\CN(c3nc4c(cc3F)c(=O)c(C(=O)O)cn4C3CC3)CC2CN)cc(OC)c1OC.CS(=O)(=O)O", "note": "(racemic)", "MIC": "> 128"}
{"tested_on": "Streptococcus pneumoniae", "test": "Antimicrobial activity against extended spectrum beta-lactamases-producing Streptococcus pneumoniae 10-4 after 18-24 hrs by two-fold serial dilution method", "format": "functional", "outline": "as §1", "units": {"MIC": "µg/mL"}}
{"smiles": "COc1cc(CO/N=C2\\CN(c3nc4c(cc3F)c(=O)c(C(=O)O)cn4C3CC3)CC2CN)cc(OC)c1OC.CS(=O)(=O)O", "note": "(racemic)", "MIC": 8}
{"tested_on": "Escherichia coli", "test": "Antimicrobial activity against Escherichia coli 10-1 after 18-24 hrs by two-fold serial dilution method", "format": "functional", "outline": "as §1", "units": {"MIC": "µg/mL"}}
{"smiles": "COc1cc(CO/N=C2\\CN(c3nc4c(cc3F)c(=O)c(C(=O)O)cn4C3CC3)CC2CN)cc(OC)c1OC.CS(=O)(=O)O", "note": "(racemic)", "MIC": 128}
{"tested_on": "Staphylococcus aureus", "test": "Antimicrobial activity against Staphylococcus aureus ATCC […] after 18-24 hrs by two-fold serial dilution method", "format": "functional", "outline": "as §1", "units": {"MIC": "µg/mL"}}
{"smiles": "COc1cc(CO/N=C2\\CN(c3nc4c(cc3F)c(=O)c(C(=O)O)cn4C3CC3)CC2CN)cc(OC)c1OC.CS(=O)(=O)O", "note": "(racemic)", "MIC": 0.125}
{"tested_on": "Staphylococcus epidermidis", "test": "Antimicrobial activity against extended spectrum beta-lactamases-producing methicillin-resistant Staphylococcus epidermidis 10-10 after 18-24 hrs by two-fold serial dilution method", "format": "functional", "outline": "(§2)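 Agar twofold serial dilution MIC against clinical isolates. MIC was taken as the lowest concentration giving complete inhibition of bacterial growth after incubation at 35 °C for 18-24 h.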", "units": {"MIC": "µg/mL"}}
{"smiles": "COc1cc(CO/N=C2\\CN(c3nc4c(cc3F)c(=O)c(C(=O)O)cn4C3CC3)CC2CN)cc(OC)c1OC.CS(=O)(=O)O", "note": "(racemic)", "MIC": 2}
{"tested_on": "Staphylococcus aureus", "test": "Antimicrobial activity against extended spectrum beta-lactamases-producing methicillin-sensitive Staphylococcus aureus 10-14 after 18-24 hrs by two-fold serial dilution method", "format": "functional", "outline": "as §1", "units": {"MIC": "µg/mL"}}
{"smiles": "COc1cc(CO/N=C2\\CN(c3nc4c(cc3F)c(=O)c(C(=O)O)cn4C3CC3)CC2CN)cc(OC)c1OC.CS(=O)(=O)O", "note": "(racemic)", "MIC": 0.125}
{"tested_on": "Pseudomonas aeruginosa", "test": "Antimicrobial activity against Pseudomonas aeruginosa 10-12 after 18-24 hrs by two-fold serial dilution method", "format": "functional", "outline": "as §1", "units": {"MIC": "µg/mL"}}
{"smiles": "COc1cc(CO/N=C2\\CN(c3nc4c(cc3F)c(=O)c(C(=O)O)cn4C3CC3)CC2CN)cc(OC)c1OC.CS(=O)(=O)O", "note": "(racemic)", "MIC": 0.125}
{"tested_on": "Escherichia coli", "test": "Antimicrobial activity against Escherichia coli ATCC 25922 after 18-24 hrs by two-fold serial dilution method", "format": "functional", "outline": "as §1", "units": {"MIC": "µg/mL"}}
{"smiles": "COc1cc(CO/N=C2\\CN(c3nc4c(cc3F)c(=O)c(C(=O)O)cn4C3CC3)CC2CN)cc(OC)c1OC.CS(=O)(=O)O", "note": "(racemic)", "MIC": 0.5}
{"tested_on": "Escherichia coli", "test": "Antimicrobial activity against extended spectrum beta-lactamases-producing Escherichia coli 10-4 after 18-24 hrs by two-fold serial dilution method", "format": "functional", "outline": "as §1", "units": {"MIC": "µg/mL"}}
{"smiles": "COc1cc(CO/N=C2\\CN(c3nc4c(cc3F)c(=O)c(C(=O)O)cn4C3CC3)CC2CN)cc(OC)c1OC.CS(=O)(=O)O", "note": "(racemic)", "MIC": 8}
{"tested_on": "Pseudomonas aeruginosa", "test": "Antimicrobial activity against extended spectrum beta-lactamases-producing Pseudomonas aeruginosa 10-15 after 18-24 hrs by two-fold serial dilution method", "format": "functional", "outline": "as §1", "units": {"MIC": "µg/mL"}}
{"smiles": "COc1cc(CO/N=C2\\CN(c3nc4c(cc3F)c(=O)c(C(=O)O)cn4C3CC3)CC2CN)cc(OC)c1OC.CS(=O)(=O)O", "note": "(racemic)", "MIC": 8}
{"tested_on": "Pseudomonas aeruginosa", "test": "Antimicrobial activity against extended spectrum beta-lactamases-producing Pseudomonas aeruginosa 10-5 after 18-24 hrs by two-fold serial dilution method", "format": "functional", "outline": "as §1", "units": {"MIC": "µg/mL"}}
{"smiles": "COc1cc(CO/N=C2\\CN(c3nc4c(cc3F)c(=O)c(C(=O)O)cn4C3CC3)CC2CN)cc(OC)c1OC.CS(=O)(=O)O", "note": "(racemic)", "MIC": 8}
{"tested_on": "Staphylococcus aureus", "test": "Antimicrobial activity against extended spectrum beta-lactamases-producing methicillin-sensitive Staphylococcus aureus 10-13 after 18-24 hrs by two-fold serial dilution method", "format": "functional", "outline": "as §1", "units": {"MIC": "µg/mL"}}
{"smiles": "COc1cc(CO/N=C2\\CN(c3nc4c(cc3F)c(=O)c(C(=O)O)cn4C3CC3)CC2CN)cc(OC)c1OC.CS(=O)(=O)O", "note": "(racemic)", "MIC": 1}
{"tested_on": "Staphylococcus epidermidis", "test": "Antimicrobial activity against extended spectrum beta-lactamases-producing methicillin-resistant Staphylococcus epidermidis 10-13 after 18-24 hrs by two-fold serial dilution method", "format": "functional", "outline": "as §2", "units": {"MIC": "µg/mL"}}
{"smiles": "COc1cc(CO/N=C2\\CN(c3nc4c(cc3F)c(=O)c(C(=O)O)cn4C3CC3)CC2CN)cc(OC)c1OC.CS(=O)(=O)O", "note": "(racemic)", "MIC": 0.5}
